# A selection: hits, their analogues and other compounds. The true share with any hit is near 1.8%.
# NPY-Y1 PAM-ag: potentiators or agonists of human neuropeptide Y receptor Y1; P25929; NPY-Y1 expressing cells, potentiator/agonist activation; activation, % at 3.6 µM; 220,000 compounds, 0.37% hits; in the data active = activation above about 33%, passing the limit was not always enough;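 also: cells stimulated with NPY at EC10 then isoproterenol at EC100; 0% = low agonist plus stimulus and 100% = saturating agonist plus stimulus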
# Target sequence (P25929 whole entry, looked up): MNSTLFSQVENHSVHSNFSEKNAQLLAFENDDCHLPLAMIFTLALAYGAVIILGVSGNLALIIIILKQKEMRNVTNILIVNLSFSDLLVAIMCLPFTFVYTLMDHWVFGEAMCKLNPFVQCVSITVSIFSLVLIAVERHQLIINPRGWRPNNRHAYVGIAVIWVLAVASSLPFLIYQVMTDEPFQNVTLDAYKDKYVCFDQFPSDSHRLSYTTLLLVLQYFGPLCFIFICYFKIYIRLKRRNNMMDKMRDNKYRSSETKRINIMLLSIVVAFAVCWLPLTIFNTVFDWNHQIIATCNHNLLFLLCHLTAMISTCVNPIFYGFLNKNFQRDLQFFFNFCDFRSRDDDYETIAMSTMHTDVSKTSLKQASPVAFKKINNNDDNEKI
# NPY-Y2 PAM-ag: human NPY-Y2 potentiation or agonism, primary screen. 220,000 compounds, 0.45% hits. activation, % at 3.6 µM. cells expressing NPY-Y2, potentiator/agonist read-out. P49146. AID 1359; in the data active = activation above about 27%;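 also: cells stimulated with NPY near EC25 plus isoproterenol at EC100; 0% = vehicle plus submaximal agonist and 100% = vehicle plus saturating agonist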
# Target sequence (P49146 whole entry, looked up): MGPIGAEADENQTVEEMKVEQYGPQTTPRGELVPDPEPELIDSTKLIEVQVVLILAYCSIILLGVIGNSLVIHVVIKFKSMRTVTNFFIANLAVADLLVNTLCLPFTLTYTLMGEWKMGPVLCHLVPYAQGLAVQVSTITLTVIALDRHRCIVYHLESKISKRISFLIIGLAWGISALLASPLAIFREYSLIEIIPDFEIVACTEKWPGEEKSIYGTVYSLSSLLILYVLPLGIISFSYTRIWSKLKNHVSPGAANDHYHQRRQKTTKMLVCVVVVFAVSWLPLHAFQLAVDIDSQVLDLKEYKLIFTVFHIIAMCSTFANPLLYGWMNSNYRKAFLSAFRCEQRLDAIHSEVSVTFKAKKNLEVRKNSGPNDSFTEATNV
# NPY-Y2 antag: NPY-Y2 (human) receptor antagonism | NPY-Y2 expressing cells, antagonist mode | inhibition, % at 2.7 µM | 140,000 compounds, 0.99% hits; in the data active = inhibition above about 17%;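 also: 0% = vehicle with agonist challenge and 100% = reference antagonist with challenge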
# NPY-Y1 antag: NPY-Y1 (human) receptor antagonism; AID 1040; 200,000 compounds, 1% hits; HEK293-CNG Y1 cells, membrane potential fluorescence; NPY at EC95, then isoproterenol; inhibition, % at 3.6 µM; P25929;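 active = inhibition above the campaign mean inhibition of all tested compounds plus 3 SD, cut at about 20% in these data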;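 also: 0% = DMSO wells given NPY plus isoproterenol and 100% = isoproterenol alone without NPY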
#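 material = HEK293 cells with Y1 receptor plus CNG channel | also added = NPY 25 nM then isoproterenol 1 µM plus Ro 20-1724 25 µM | schedule = dye 3 h, compound 60 min room temperature, stimulation 45 min | measured by = membrane potential fluorescence | benchmarks = high control isoproterenol alone, low control NPY with isoproterenol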
# NPY-Y1 pot conf: confirmation of human NPY-Y1 receptor potentiators or agonists | shares compounds with NPY-Y1 PAM-ag | cell-based NPY-Y1 potentiator/agonist assay | activation, % at 3.6 µM | 280 compounds, 20% hits | AID 1546; in the data active = activation above about 45%;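 also: cells challenged with NPY at its EC10 plus isoproterenol stimulus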
# NPY-Y2 counter: NPY-Y2 potentiation or agonism as NPY-Y1 counter-screen. shares compounds with NPY-Y1 PAM-ag. HEK293-CNG cells, membrane-potential fluorescence (FLIPR), 1536-well. activation, % at 3.6 µM. 280 compounds, 20% hits; in the data active = activation above about 33%
# NPY-Y1 ag: activates human NPY-Y1, counter-screen for NPY-Y1 potentiators | shares compounds with NPY-Y1 PAM-ag | HEK293 Y1-CNGC, membrane potential fluorescence, agonist mode | activation, % at 3.6 µM | 280 compounds, 50% hits | AID 1697;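 active = percent activation above the mean of DMSO-only control wells plus 3 SD of those wells, cut at about 18% in these data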;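 also: cells challenged with isoproterenol plus Ro 20-1724 with no NPY in test wells; Y1 agonism lowers isoproterenol-driven cAMP and reduces probe fluorescence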
# NPY-Y2 agonist: human NPY-Y2 agonism as NPY-Y1 counter-screen; HEK293 Y2-CNGC, membrane potential fluorescence, agonist mode; 280 compounds, 67% hits; activation, % at 3.6 µM; shares compounds with NPY-Y1 PAM-ag; AID 1698;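 active = activation above the solvent-only control wells' mean plus 3 SD, cut at about 11% in these data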;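 also: 0% = DMSO with isoproterenol and 100% = 40 nM NPY maximal response; agonism lowers cAMP so well fluorescence drops in active wells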
# CNGC inh 2: blocks cyclic nucleotide gated channel in NPY-Y1 counter-screen | shares compounds with NPY-Y1 PAM-ag | HEK293-CNG parental, isoproterenol cAMP, membrane potential fluorescence | AID 1704 | 280 compounds, 42% hits | inhibition, % at 3.6 µM;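 active = inhibition above the mean of stimulated solvent-only control wells plus 3 SD, cut at about 22% in these data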;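 also: 0% = isoproterenol-stimulated DMSO wells and 100% = unstimulated DMSO wells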
# Starred values were filed as active, the others as inactive; . = not tested or not shown.
SMILES,NPY-Y1 PAM-ag,NPY-Y2 PAM-ag,NPY-Y2 antag,NPY-Y1 antag,NPY-Y1 pot conf,NPY-Y2 counter,NPY-Y1 ag,NPY-Y2 agonist,CNGC inh 2
COc1ccc(-c2[nH]c3ccccc3c2SCCNC(=O)c2ccccc2)cc1,4.2,12.8,3.5,0.1,.,.,.,.,.
O=C(Nc1cccc(Cl)c1N1CCCC1)c1ccc([N+](=O)[O-])o1,12.1,4.7,.,5.2,.,.,.,.,.
O=C(Nc1ccc(C(O)(C(F)(F)F)C(F)(F)F)cc1)c1ccc(Cl)c([N+](=O)[O-])c1,46.1*,25.7,-5.7,-14.2,50.4*,49.6*,41.4*,39.9*,51.4*
COc1ccccc1N(C(=O)CCl)c1cn(C(C)=O)c2ccccc12,13.5,15.2,.,.,.,.,.,.,.
CCN(CC)c1ccc(/C=C(/C#N)c2nc3ccc(C)cc3[nH]2)c(OC(C)C)c1,44.4*,32.2,-4.9,-3.0,51.9*,37.6*,27.7*,44.9*,30.1*
Cc1ccc(NCc2n[nH]c(=S)n2Cc2ccccc2)cc1Cl,45.2*,20.7,.,-4.3,12.5,8.5,15.9,6.5,10.4
CCc1ccc(NC(=O)C(C)OC(=O)c2ccc(NS(=O)(=O)c3ccc(C)c([N+](=O)[O-])c3)cc2)cc1 (configuration not stated),42.2*,18.9,-3.2,-12.3,23.8,10.4,16.3,12.4*,23.4*
O=[N+]([O-])c1cc(S(=O)(=O)Nc2cccc(Cl)c2)ccc1N/N=C/c1ccc(N2CCOCC2)cc1,65.7*,-6.4,.,.,53.1*,61.0*,44.1*,61.4*,46.8*
Cc1cc(Br)ccc1NC(=O)CNC(=O)CN1C(=O)NC2(CCCCCC2)C1=O,26.6,23.5,-0.8,-5.7,.,.,.,.,.
COc1ccc(NC(=O)CSc2nc(C)c3c(c2C#N)CCCC3)cc1,-13.6,-7.8,1.9,5.3,.,.,.,.,.
CC(C)c1ccc2[nH]c(O)c(N=NC(=O)c3cccc(S(=O)(=O)Nc4cccc(Cl)c4)c3)c2c1,50.1*,-7.6,.,.,28.7,23.4,23.6*,28.1*,20.1
O=C(CC1C(=O)N(c2ccccc2)C(=O)N1Cc1ccco1)Nc1ccccc1 (configuration not stated),5.8,-6.1,.,-4.3,.,.,.,.,.
O=c1[nH]c(Cc2cccs2)nc2scc(-c3ccc(Cl)cc3)c12,66.1*,26.3,.,.,29.8,23.4,35.7*,33.3*,44.0*
COc1ccc(NC(=O)NN(C(=O)c2ccccc2)C(C)(C)C)cc1,-8.4,2.5,-0.1,-5.3,.,.,.,.,.
O=C(Nc1ccc(OC(F)F)c(Cl)c1)c1ccccn1,39.4*,-3.4,.,-1.5,9.7,-4.4,-9.0,-10.0,1.4
CC(N=C1CC(C)(C)CC(=O)/C1=C(/O)CCCN1C(=O)c2ccccc2C1=O)C(=O)O (configuration not stated),3.3,-1.5,.,7.2,.,.,.,.,.
COc1ccccc1Oc1ccc2c(c1)C(=O)N(c1cccc3ncccc13)C2=O,43.0*,24.0,1.4,-0.6,0.6,11.6,1.2,-5.1,-12.8
Cc1ccc(S(=O)(=O)NCC(=O)NCC(=O)OCC(=O)N2CC(=O)Nc3ccccc32)cc1C,-2.7,-2.6,.,5.8,.,.,.,.,.
C/C(=N\Nc1ccc(C(=O)c2c(C)cc3ccccn23)cc1[N+](=O)[O-])c1ccc(O)cc1,61.8*,9.1,.,.,9.4,10.2,6.0,12.4*,3.9
O=C(CN1c2ccccc2Sc2ccccc21)NNC(=O)Nc1cccc(Cl)c1,50.0*,8.7,.,.,47.9*,30.3,45.5*,36.2*,39.9*
CC(C)Cn1nnc2c(=O)oc3ccccc3c21,59.7*,13.7,-0.3,1.1,38.4,24.1,24.7*,22.7*,22.2*
CCN(Cc1cc2cc(C)ccc2[nH]c1=O)C(=O)c1cccc([N+](=O)[O-])c1,23.4,-7.8,.,.,.,.,.,.,.
CCn1nnc2c(=O)oc3ccccc3c21,17.6,-4.9,.,-5.2,.,.,.,.,.
CCOc1ccccc1NC(=O)C1C2C=CC(O2)C1C(=O)O (configuration not stated),57.4*,10.8,2.1,1.4,8.7,-0.3,-8.8,5.1,-2.0
CC1N(C)c2cc(NC(=O)c3ccco3)c(P(=O)(Nc3ccc([N+](=O)[O-])cc3)N3CCOCC3)cc2C1(C)C (configuration not stated),37.0*,21.8,.,-8.8,36.7,24.7,17.1,29.1*,24.2*
SMILES,NPY-Y1 PAM-ag,NPY-Y2 PAM-ag,NPY-Y2 antag,NPY-Y1 antag,NPY-Y1 pot conf,NPY-Y2 counter,NPY-Y1 ag,NPY-Y2 agonist,CNGC inh 2
S=C(NC1CCCC1)N1CCN(c2ccc(Cl)cc2)CC1,-1.4,-7.0,.,5.7,.,.,.,.,.
CC(C(=O)Nc1ccc(OCc2ccccc2)cc1)N1CCCC1 (configuration not stated),2.7,-2.0,.,1.6,.,.,.,.,.
Cc1ccccc1OCC(O)CN1CCN(CC(O)COc2ccccc2C)CC1 (configuration not stated),40.1*,23.0,.,-4.8,17.8,19.0,31.1*,15.6*,0.1
Cc1ccc(O)c(-c2cc3ccccc3[nH]2)c1,46.9*,25.9,-5.1,-11.0,37.7,32.0,37.8*,41.6*,31.0*
CCN1CCC(NC(=O)Nc2cccc(C(F)(F)F)c2)CC1,35.9*,-0.1,.,-0.5,2.2,1.9,-2.1,-4.4,7.4
CCN1CCCC1CNC(=O)c1ccc(Sc2ccccc2Cl)c([N+](=O)[O-])c1 (configuration not stated),36.1*,23.2,.,5.7,32.0,23.5,22.6*,30.3*,34.3*
CCOc1ccc(N2C(=O)C(CC(=O)Nc3ccc(F)cc3)N(Cc3ccccn3)C2=S)cc1 (configuration not stated),42.1*,10.8,.,-11.7,46.8*,32.3,35.1*,46.5*,41.0*
O=C(NC(Cc1c[nH]c2ccccc12)C(=O)N/N=C/c1ccc(Cl)cc1)c1cccs1 (configuration not stated),21.2,20.6,.,-7.4,.,.,.,.,.
Cc1ccc(NCc2nnc(SCC(=O)O)n2Cc2ccccc2)cc1Cl,-14.1,1.4,.,0.2,.,.,.,.,.
Cc1cc(OC(F)F)ccc1NC(=O)Nc1ccc([N+](=O)[O-])cc1,58.9*,28.8,-5.7,-12.6,36.4,28.9,25.0*,28.4*,30.6*
COc1ccc(NC(=O)c2nc(C)n(-c3ccc([N+](=O)[O-])cc3)n2)cc1,11.0,7.8,.,2.3,.,.,.,.,.
CC1CCN(C(=O)COC(=O)c2ccc3c(c2)OCO3)CC1,-6.5,-4.3,.,-0.7,.,.,.,.,.
COc1cccc(C(CC(=O)Nc2cccc3ccccc23)NC(=O)c2ccccc2)c1 (configuration not stated),-1.7,-15.4,11.4,12.8,.,.,.,.,.
O=C(CCC1CC(=O)Nc2ccccc21)NCc1ccc(F)cc1 (configuration not stated),67.7*,-25.7,-2.3,4.2,-0.3,-2.1,-1.5,-5.5,1.4

# Compound activity as filed in PubChem BioAssay.
